The source made the active and inactive calls. No cut-off for these calls is given here.
molecular target: T1, Histone-lysine N-methyltransferase EHMT2 (Homo sapiens, UniProt Q96KQ7); assay: Inhibition of C-terminal GST-tagged human G9a-mediated-methylation of histone3 expressed in Escherichia coli BL21(DE3) by scintillation proximity assay
T1 sequence (Q96KQ7 whole entry): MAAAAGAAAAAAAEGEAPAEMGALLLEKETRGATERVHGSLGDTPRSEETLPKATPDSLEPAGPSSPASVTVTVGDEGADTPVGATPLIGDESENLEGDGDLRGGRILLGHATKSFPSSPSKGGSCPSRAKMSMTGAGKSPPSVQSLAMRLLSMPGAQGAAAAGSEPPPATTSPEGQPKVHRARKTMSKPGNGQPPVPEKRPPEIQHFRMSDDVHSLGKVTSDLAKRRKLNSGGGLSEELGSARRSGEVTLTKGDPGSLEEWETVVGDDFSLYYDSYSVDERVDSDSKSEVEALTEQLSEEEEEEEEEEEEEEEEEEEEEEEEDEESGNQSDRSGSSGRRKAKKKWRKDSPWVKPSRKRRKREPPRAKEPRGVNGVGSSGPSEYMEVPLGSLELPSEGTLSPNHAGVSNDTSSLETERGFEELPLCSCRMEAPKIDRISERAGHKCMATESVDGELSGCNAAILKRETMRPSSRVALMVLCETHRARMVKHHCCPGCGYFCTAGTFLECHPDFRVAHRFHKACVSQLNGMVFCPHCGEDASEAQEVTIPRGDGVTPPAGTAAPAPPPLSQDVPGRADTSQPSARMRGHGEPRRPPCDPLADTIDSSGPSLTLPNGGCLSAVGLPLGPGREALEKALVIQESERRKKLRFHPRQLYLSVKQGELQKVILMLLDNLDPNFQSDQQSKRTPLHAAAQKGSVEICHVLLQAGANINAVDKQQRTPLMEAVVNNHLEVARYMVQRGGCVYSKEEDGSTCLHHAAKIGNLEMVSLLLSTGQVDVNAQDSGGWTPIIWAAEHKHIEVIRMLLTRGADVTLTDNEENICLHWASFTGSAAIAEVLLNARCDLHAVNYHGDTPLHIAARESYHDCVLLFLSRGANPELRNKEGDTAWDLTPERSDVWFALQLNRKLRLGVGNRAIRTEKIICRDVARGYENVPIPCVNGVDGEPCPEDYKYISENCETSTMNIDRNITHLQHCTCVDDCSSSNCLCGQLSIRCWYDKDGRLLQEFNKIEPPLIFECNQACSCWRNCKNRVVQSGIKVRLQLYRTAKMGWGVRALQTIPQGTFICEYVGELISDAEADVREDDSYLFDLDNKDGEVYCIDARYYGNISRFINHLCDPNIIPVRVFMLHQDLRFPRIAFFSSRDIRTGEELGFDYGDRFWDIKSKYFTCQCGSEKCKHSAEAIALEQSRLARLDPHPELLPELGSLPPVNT

Q: For `O=C(O)c1cccc(NCc2cccc(-n3ccc4c(-c5ccc(C(F)(F)F)cc5)cccc43)c2)c1`, which IC50 is on record?
A: The IC50 was 26.4 µM.

molecular target: T2, Histone-lysine N-methyltransferase SETD7 (Homo sapiens) (UniProt Q8WTS6); assay: Inhibition of methyl-transferase activity in GST-tagged recombinant SET7/9 (unknown origin) expressed in Escherichia coli BL21 using H3(1-20)-cys-biotin as substrate at 40 uM preincubated for 5 mins followed by substrate addition by ELISA relative to control
T2 sequence (whole entry): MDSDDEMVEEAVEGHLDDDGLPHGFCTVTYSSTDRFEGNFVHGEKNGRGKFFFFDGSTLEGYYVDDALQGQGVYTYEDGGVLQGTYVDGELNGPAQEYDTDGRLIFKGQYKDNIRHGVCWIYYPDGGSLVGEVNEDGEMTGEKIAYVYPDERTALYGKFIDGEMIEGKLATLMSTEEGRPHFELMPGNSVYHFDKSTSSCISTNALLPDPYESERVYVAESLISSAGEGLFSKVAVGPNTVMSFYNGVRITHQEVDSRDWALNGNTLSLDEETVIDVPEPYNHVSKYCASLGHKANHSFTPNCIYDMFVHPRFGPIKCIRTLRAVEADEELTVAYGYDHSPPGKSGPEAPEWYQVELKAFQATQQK
Outline: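 GST-fused SET7 (residues 52–366), expressed in bacteria. Enzyme at 2.8 nM with SAM (300 nM) in Tris pH 8.0 buffer (4% DMSO, BSA, EDTA, DTT, Triton X-100) on streptavidin plates, preincubated with compound 5 min at room temperature. Biotinylated H3(1–20)-cys substrate (900 nM) added, 5 min at 30 °C. Stopped with acetate pH 5.0. H3K4me1 detected with antibody, HRP secondary and chemiluminescence; signal given relative to DMSO control.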

Q: How did the inhibition turn out when `O=C(O)c1ccc(-c2cccc3c2ccn3-c2cccc(CNc3cccc(C(=O)O)c3)c2)cc1` was run?
A: Its inhibition is “inactive”.

Q: For `O=C(O)c1cccc(NCc2cccc(-n3ccc4c(-c5ccc(C(F)(F)F)cc5)cccc43)c2)c1`, which inhibition is on record?
A: Its inhibition is “Active”.

Q: With `O=C(O)c1cccc(SCc2cccc(-n3ccc4c(Br)cccc43)c2)c1` as the compound, how does the inhibition read?
A: The inhibition was “Active”.

Q: For `Cc1ccc(-c2cccc3c2ccn3-c2cccc(CNc3cccc(C(=O)O)c3)c2)cc1`, which inhibition is on record?
A: The inhibition was “Active”.

Q: For `O=C(O)c1cccc(SCc2cccc(-n3ccc4c(-c5ccccc5)cccc43)c2)c1`, which inhibition is on record?
A: The inhibition was 50%.

Q: For `O=C(O)c1cccc(SCc2cccc(-n3ccc4cc(Br)ccc43)c2)c1`, which inhibition is on record?
A: Its inhibition is “Active”.

Q: With `O=C(O)c1cccc(NCc2cccc(-n3ccc4c(-c5ccccc5)cccc43)c2)c1` as the compound, how does the inhibition read?
A: The inhibition was 50%.

Q: For `O=C(O)CCCSCc1cccc(-n2ccc3cc(Br)ccc32)c1`, which inhibition is on record?
A: The inhibition was “Active”.

Q: With `O=C(O)c1cccc(NCc2cccc(-n3ccc4c(-c5ccc6ccccc6c5)cccc43)c2)c1` as the compound, how does the inhibition read?
A: The inhibition was “Active”.

Q: With `CC(=O)Nc1ccc(-c2cccc3c2ccn3-c2cccc(CNc3cccc(C(=O)O)c3)c2)cc1` as the compound, how does the inhibition read?
A: The inhibition was “Active”.

Q: For `N[C@@H](CCSCc1cccc(-n2ccc3cc(Br)ccc32)c1)C(=O)O`, which inhibition is on record?
A: The inhibition was 12%.

molecular target: T2, Histone-lysine N-methyltransferase SETD7 (Homo sapiens); assay: Inhibition of SET7 (unknown origin)-mediated methylation of histone H3(1-20)cys-biotin at 15 to 50 uM after 5 mins by scintillation proximity assay in presence of [3H]-S-adenosyl-methionine
Outline: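 SET7 (25 nM) with biotinylated H3(1–20)-cys peptide (900 nM) and compound (2% DMSO final) in Tris pH 8.5 buffer with BSA, EDTA and DTT, 5 min at 30 °C. Started with SAM (2 µM) carrying trace 3H-SAM (0.2 µM), 8 min at 30 °C. Quenched onto streptavidin SPA beads in acetate pH 5.0 with excess cold SAM, then counted. Background-subtracted CPM expressed as percent of DMSO control. Tested twice.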

Q: With `O=C(O)c1cccc(NCc2cccc(-n3ccc4c(-c5ccc(C(F)(F)F)cc5)cccc43)c2)c1` as the compound, how does the inhibition read?
A: The inhibition was “Active”.

Q: With `O=C(O)c1cccc(S(=O)(=O)Nc2cccc(-n3ccc4c(-c5ccc(C(F)(F)F)cc5)cccc43)c2)c1` as the compound, how does the inhibition read?
A: The inhibition was “Active”.

Q: `O=C(O)c1cccc(CNc2cccc(-n3ccc4c(-c5ccc(C(F)(F)F)cc5)ncnc43)c2)c1` was tested. Which inhibition did it give?
A: The inhibition was “Active”.

Q: `O=C(O)c1cccc(NCc2cccc(-n3cnc4c(-c5ccc(C(F)(F)F)cc5)cccc43)c2)c1` was tested. Which inhibition did it give?
A: Its inhibition is “Active”.

Q: Which inhibition does the source give for `O=[N+]([O-])c1cccc(S(=O)(=O)Nc2cccc(-n3ccc4c(-c5ccc(C(F)(F)F)cc5)cccc43)c2)c1` here?
A: Its inhibition is “Active”.

Q: `Cc1cc(O)c(C(=O)O)cc1S(=O)(=O)Nc1cccc(-n2ccc3c(-c4ccc(C(F)(F)F)cc4)cccc32)c1` was tested. Which inhibition did it give?
A: The inhibition was “Active”.

Q: With `O=[N+]([O-])c1ccccc1S(=O)(=O)Nc1cccc(-n2ccc3c(-c4ccc(C(F)(F)F)cc4)cccc32)c1` as the compound, how does the inhibition read?
A: Its inhibition is “Active”.

Q: How did the inhibition turn out when `O=C(O)c1cccc(NCc2ccc(-n3ccc4c(-c5ccc(C(F)(F)F)cc5)ncnc43)s2)c1` was run?
A: The inhibition was “Active”.

Q: For `O=C(O)c1cccc(NCc2cccc(-n3ncc4cc(-c5ccc(C(F)(F)F)cc5)ccc43)c2)c1`, which inhibition is on record?
A: The inhibition was “Active”.

Q: `O=C(O)c1cccc(NCc2cccc(-n3ccc4cc(-c5ccc(C(F)(F)F)cc5)cnc43)c2)c1` was tested. Which inhibition did it give?
A: Its inhibition is “Active”.

Q: For `O=C(O)c1cccc(NCc2cccc(-n3ccc4cc(-c5ccc(C(F)(F)F)cc5)ccc43)c2)c1`, which inhibition is on record?
A: Its inhibition is “Active”.

Q: How did the inhibition turn out when `CC(=O)Nc1nc(C)c(S(=O)(=O)Nc2cccc(-n3ccc4c(-c5ccc(C(F)(F)F)cc5)cccc43)c2)s1` was run?
A: The inhibition was “Active”.

Q: With `O=C(O)c1ccccc1S(=O)(=O)Nc1cccc(-n2ccc3c(-c4ccc(C(F)(F)F)cc4)cccc32)c1` as the compound, how does the inhibition read?
A: The inhibition was “Active”.

Q: Which inhibition does the source give for `CS(=O)(=O)c1ccc(S(=O)(=O)Nc2cccc(-n3ccc4c(-c5ccc(C(F)(F)F)cc5)cccc43)c2)cc1` here?
A: The inhibition was “Active”.

Q: `O=C(O)c1ccc(S(=O)(=O)Nc2cccc(-n3ccc4c(-c5ccc(C(F)(F)F)cc5)cccc43)c2)cc1` was tested. Which inhibition did it give?
A: Its inhibition is “Active”.

Q: How did the inhibition turn out when `O=C(O)c1cccc(NCc2cccc(-n3ccc4c(-c5ccc(C(F)(F)F)cc5)ncnc43)c2)c1` was run?
A: Its inhibition is “Active”.

Q: With `O=[N+]([O-])c1ccc(S(=O)(=O)Nc2cccc(-n3ccc4c(-c5ccc(C(F)(F)F)cc5)cccc43)c2)cc1` as the compound, how does the inhibition read?
A: The inhibition was “Active”.

From ChEMBL document CHEMBL3232795, “Using 'biased-privileged' scaffolds to identify lysine methyltransferase inhibitors” (Bioorg Med Chem, 2014)
